Test results as given in ChEMBL document CHEMBL1157382, “Scopularides A and B, cyclodepsipeptides from a marine sponge-derived fungus, Scopulariopsis brevicaulis” (2008).
Activity calls are given as the source filed them. The rule behind the calls is not given here.

Assays:
[1] = system: Escherichia coli; experiment: Antimicrobial activity against Escherichia coli; format: functional, organism-based
[2] = Antitumor activity against human Panc89 cells assessed as reduction of viability at 10 ug/ml; format: functional
How it was run: (§1)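 Viability was measured in the pancreatic tumor lines Colo357 and Panc89 and the colon tumor line HT29, with compound present at a final concentration of 10 µg/mL. The read-out is percent reduction in cell viability.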

[3] = system: Nakaseomyces glabratus; experiment: Antimicrobial activity against Candida glabrata; format: functional, organism-based
[4] = system: COLO357; experiment: Antitumor activity against human Colo357 cells assessed as reduction of viability at 10 ug/ml; format: functional; how it was run: as §1
[5] = system: HT-29; experiment: Antitumor activity against human HT29 cells assessed as reduction of viability at 10 ug/ml; format: functional; how it was run: as §1
[6] = system: Pseudomonas fluorescens; experiment: Antimicrobial activity against Pseudomonas fluorescens; format: functional, organism-based

SMILES | Activity [1] | Activity [2] | Activity [3] | Activity [4] | Activity [5] | Activity [6]
CCCCCCC(C)[C@@H]1CC(=O)NCC(=O)N[C@@H](C(C)C)C(=O)N[C@H](CC(C)C)C(=O)N[C@@H](C)C(=O)N[C@@H](Cc2ccccc2)C(=O)O1 (some centres not stated) [SCOPULARIDE A] | inactive | 42% | inactive | 36% | 37% | inactive
CCCCC(C)[C@@H]1CC(=O)NCC(=O)N[C@@H](C(C)C)C(=O)N[C@H](CC(C)C)C(=O)N[C@@H](C)C(=O)N[C@@H](Cc2ccccc2)C(=O)O1 (some centres not stated) [SCOPULARIDE B] | inactive | 49% | inactive | 26% | 24% | inactive
